Measured values from ChEMBL document CHEMBL3112527, “Quinoline-pyrimidine hybrids: synthesis, antiplasmodial activity, SAR, and mode of action studies” (J Med Chem, 2014).
≈ marks a conversion by molar mass, not a printed value. Calls of active or inactive are those of the source. The rule behind the calls is not given here.

Experiments:
Human alphaherpesvirus 2 = test: Antiviral activity against HSV-2 G infected in HEL cells assessed as inhibition of virus-induced cytopathicity; assay type: functional, organism-based; conditions: strain G
Procedure, shortened: (§1)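 Confluent monolayers (HEL, Vero, HeLa or CrFK, as applicable) were inoculated with 100 CCID50 of virus, with 1 CCID50 being the dose that infects 50% of cultures. Infection ran in the presence of varying compound concentrations. Inhibition of virus-induced cytopathicity was scored against infected cultures left untreated.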

Human alphaherpesvirus 1 [1] = test: Antiviral activity against HSV-1 KOS infected in HEL cells assessed as inhibition of virus-induced cytopathicity; assay type: functional, organism-based; procedure, shortened: as §1
[2] = Solubility of the compound in octanol at pH 7.4 by HPLC analysis; assay type: physicochemical
[3] = n-octanol-PBS buffer distribution coefficient, log D of the compound at pH 7.4 after 24 hrs by HPLC analysis; assay type: physicochemical
[4] = Aqueous solubility of the compound in PBS buffer at pH 7.4 after 24 hrs by HPLC analysis; assay type: physicochemical; conditions: pH 7.4, 24 h
[5] = Selectivity index, ratio of CC50 for cat CRFK cells to IC50 for chloroquine-resistant asexual erythrocytic stage of Plasmodium falciparum Dd2; assay type: functional
Procedure, shortened: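 Ratio of CRFK CC50 (μM) to Dd2 IC50 […]. CC50 is the 50% cytotoxic concentration in feline kidney CRFK cells, measured as cell viability by colorimetric formazan-based MTS assay. Dd2 IC50 is from the parasite LDH growth-inhibition assay.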

[6] = Cytotoxicity against cat CRFK cells assessed as cell viability by MTS assay; assay type: cell-based, Felis catus
Procedure, shortened: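 CRFK cells were exposed to varying sample concentrations. Cell viability was measured with the colorimetric formazan-based MTS assay, and the 50% cytotoxic concentration (CC50) was derived from it.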

[7] = Cytotoxicity against human HeLa cells assessed as alteration of cell morphology by microscopic analysis; assay type: cell-based; conditions: read-out: MIC
Procedure, shortened: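 Cells (Vero, HEL, MDCK or HeLa) were exposed to a range of sample concentrations. The value reported is the concentration required to cause a microscopically detectable alteration of normal cell morphology.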

Plasmodium falciparum [8] = test: Antiplasmodial activity against chloroquine-resistant asexual erythrocytic stage of Plasmodium falciparum Dd2 assessed as parasite growth inhibition by lactate dehydrogenase assay; assay type: functional, organism-based
Procedure, shortened: (§2)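 Parasite lactate dehydrogenase assay (modified Makler method). Samples held as 20 mg/mL stocks in DMSO, diluted on test day. Full dose-response: starting at 10 μg/mL, 2-fold serial dilution in complete medium over 10 concentrations down to 0.02 μg/mL. Chloroquine, artesunate and MMV390048 served as references. IC50 from nonlinear dose-response curve fitting; mean of three independent experiments.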

Plasmodium falciparum [9] = test: Antiplasmodial activity against chloroquine-sensitive asexual erythrocytic stage of Plasmodium falciparum D10 assessed as parasite growth inhibition by lactate dehydrogenase assay; assay type: functional, organism-based; procedure, shortened: as §2
Felid alphaherpesvirus 1 = test: Antiviral activity against Feline herpesvirus infected in cat CRFK cells assessed as inhibition of virus-induced cytopathicity; assay type: functional, organism-based; procedure, shortened: as §1
Feline coronavirus = test: Antiviral activity against Feline coronavirus infected in cat CRFK cells assessed as inhibition of virus-induced cytopathicity; assay type: functional, organism-based; procedure, shortened: as §1
Human alphaherpesvirus 3 = test: Antiviral activity against Varicella-zoster virus infected in HEL cells assessed as inhibition of virus-induced cytopathicity; assay type: functional, organism-based
Human betaherpesvirus 5 [10] = test: Antiviral activity against Cytomegalovirus Davis infected in HEL cells assessed as inhibition of virus-induced cytopathicity; assay type: functional, organism-based
Human betaherpesvirus 5 [11] = test: Antiviral activity against Cytomegalovirus AD169 infected in HEL cells assessed as inhibition of virus-induced cytopathicity; assay type: functional, organism-based
[12] = system: Respiratory syncytial virus; test: Antiviral activity against Respiratory syncytial virus infected in human HeLa cells assessed as inhibition of virus-induced cytopathicity; assay type: functional, organism-based; procedure, shortened: as §1
Coxsackievirus B4 [13] = test: Antiviral activity against Coxsackievirus B4 infected in human HeLa cells assessed as inhibition of virus-induced cytopathicity; assay type: functional, organism-based; procedure, shortened: as §1
Influenza A virus H3N2 = test: Antiviral activity against Influenza A virus H3N2 infected in MDCK cells assessed as inhibition of virus-induced cytopathicity; assay type: functional, organism-based
Procedure, shortened: (§3)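 Confluent monolayers in 96-well plates were inoculated with 100 CCID50 of virus in the presence of varying concentrations of compound. Read-out was inhibition of virus-induced cytopathicity, compared with untreated infected cultures. Cytotoxicity was judged microscopically or by MTT viability staining.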

[14] = system: Vesicular stomatitis virus; test: Antiviral activity against Vesicular stomatitis virus infected in human HeLa cells assessed as inhibition of virus-induced cytopathicity; assay type: functional, organism-based; procedure, shortened: as §3
Influenza A virus = test: Antiviral activity against influenza A virus H1N1 infected in MDCK cells assessed as inhibition of virus-induced cytopathicity; assay type: functional, organism-based; procedure, shortened: as §3
Punta Toro virus = test: Antiviral activity against Punta Toro virus infected in African green monkey Vero cells assessed as inhibition of virus-induced cytopathicity; assay type: functional, organism-based; procedure, shortened: as §1
Coxsackievirus B4 [15] = test: Antiviral activity against Coxsackievirus B4 infected in African green monkey Vero cells assessed as inhibition of virus-induced cytopathicity; assay type: functional, organism-based; procedure, shortened: as §1
Sindbis virus = test: Antiviral activity against Sindbis virus infected in African green monkey Vero cells assessed as inhibition of virus-induced cytopathicity; assay type: functional, organism-based
[16] = system: Mammalian orthoreovirus 1; test: Antiviral activity against Reovirus 1 infected in African green monkey Vero cells assessed as inhibition of virus-induced cytopathicity; assay type: functional, organism-based; procedure, shortened: as §1
Human respirovirus 3 = test: Antiviral activity against parainfluenza virus 3 infected in African green monkey Vero cells assessed as inhibition of virus-induced cytopathicity; assay type: functional, organism-based; procedure, shortened: as §1
Human alphaherpesvirus 1 [17] = test: Antiviral activity against thymidine kinase-negative acyclovir-resistant HSV-1 KOS infected in HEL cells assessed as inhibition of virus-induced cytopathicity; assay type: functional, organism-based; procedure, shortened: as §3
[18] = system: Vesicular stomatitis virus; test: Antiviral activity against Vesicular stomatitis virus infected in HEL cells assessed as inhibition of virus-induced cytopathicity; assay type: functional, organism-based; procedure, shortened: as §3
Vaccinia virus = test: Antiviral activity against Vaccinia virus infected in HEL cells assessed as inhibition of virus-induced cytopathicity; assay type: functional, organism-based; conditions: Orthopoxvirus vaccinia; procedure, shortened: as §3
HeLa = test: Cytotoxicity against human HeLa cells assessed as growth inhibition by MTT assay; assay type: cell-based
DNA = test: Binding affinity to calf thymus DNA at 5:1 DNA to compound ratio by spectrophotometric analysis; assay type: nucleic-acid assay; conditions: Bos taurus

Compound	inhibition (Human alphaherpesvirus 2)	inhibition (Human alphaherpesvirus 1 [1])	solubility [2]	logD at 24 h [3]	solubility [4]	Ratio CC50/IC50 [5]	CC50 [6]	MCC [7]	IC50 (Plasmodium falciparum [8])	IC50 (Plasmodium falciparum [9])	inhibition (Felid alphaherpesvirus 1)	inhibition (Feline coronavirus)	inhibition (Human alphaherpesvirus 3)	inhibition (Human betaherpesvirus 5 [10])	inhibition (Human betaherpesvirus 5 [11])	inhibition [12]	inhibition (Coxsackievirus B4 [13])	inhibition (Influenza A virus H3N2)	inhibition [14]	inhibition (Influenza A virus)	other results
Clc1ccc2c(NCCCNc3nccc(N4CCCC4)n3)ccnc2c1	inactive	inactive	1.25 µM (≈ 0.479 µg/mL)	0.756	0.22 µM (≈ 0.0842 µg/mL)	327	49000 nM	100 µM	151 nM	28.7 nM	inactive	inactive	inactive	inactive	inactive	inactive	inactive	inactive	inactive	inactive	inhibition (Punta Toro virus): inactive; inhibition (Coxsackievirus B4 [15]): inactive; inhibition (Sindbis virus): inactive; inhibition [16]: inactive; inhibition (Human respirovirus 3): inactive; inhibition (Human alphaherpesvirus 1 [17]): inactive; inhibition [18]: inactive; inhibition (Vaccinia virus): inactive
CCN(CC)CCCC(C)Nc1ccnc2cc(Cl)ccc12 (stereo not drawn) [CHLOROQUINE PHOSPHATE]																					IC50 (HeLa): 30000 nM; Activity (DNA): Active
Clc1ccc2c(NCCCNc3ccnc(N4CCCCC4)n3)ccnc2c1	inactive	inactive	2.02 µM (≈ 0.802 µg/mL)	0.801	0.32 µM (≈ 0.127 µg/mL)	334	55000 nM	20 µM	166 nM	65.5 nM	inactive	inactive	inactive	inactive	inactive	inactive	inactive	inactive	inactive	inactive	inhibition (Punta Toro virus): inactive; inhibition (Coxsackievirus B4 [15]): inactive; inhibition (Sindbis virus): inactive; inhibition [16]: inactive; inhibition (Human respirovirus 3): inactive; inhibition (Human alphaherpesvirus 1 [17]): inactive; inhibition [18]: inactive; inhibition (Vaccinia virus): inactive
